In brackets after ≈: the same amount, converted by molar mass. Activity calls are given as the source filed them. No cut-off for these calls is given here.
Tests used:
Colletotrichum coccodes [1] = assay: In vivo antifungal activity against Colletotrichum coccodes infected red pepper seedlings assessed as control of red pepper anthracnose development at 500 ug/ml treated 1 day before spore inoculation measured 3-7 days after inoculation; assay type: functional
Method in brief: (§1)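 Potted seedlings sprayed to runoff with material dissolved in MeOH and diluted in 0.025% Tween 20 (5% MeOH); controls got the Tween/MeOH solution alone. Inoculated with spores or mycelial suspension 1 day later. Infected leaf or sheath area rated 3–7 days after inoculation; % control = 100(A−B)/A. Randomized complete block design, three replicates, run in duplicate; Tukey HSD.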

Rhizoctonia solani [2] = assay: In vivo antifungal activity against Rhizoctonia solani infected rice seedlings assessed as control of rice sheath blight disease development at 125 ug/ml treated 1 day before spore inoculation measured 3-7 days after inoculation; assay type: functional; method in brief: as §1
Rhizoctonia solani [3] = assay: In vivo antifungal activity against Rhizoctonia solani infected rice seedlings assessed as control of rice sheath blight disease development at 250 ug/ml treated 1 day before spore inoculation measured 3-7 days after inoculation; assay type: functional; method in brief: as §1
Pyricularia oryzae [4] = assay: In vivo antifungal activity against Magnaporthe oryzae infected rice seedlings assessed as control of rice blast disease development at 125 ug/ml treated 1 day before spore inoculation measured 3-7 days after inoculation; assay type: functional; method in brief: as §1
Botrytis cinerea [5] = assay: In vivo antifungal activity against Botryotinia fuckeliana infected in tomato seedlings assessed as control of tomato gray mold disease development at 500 ug/ml treated 1 day before spore inoculation measured 3-7 days after inoculation; assay type: functional; method in brief: as §1
Meloidogyne incognita [6] = assay: Nematicidal activity against second juvenile stage (J2) of Meloidogyne incognita (root-knot nematode) assessed as mortality incubated in the dark at 28 degC after 3 days by light microscopy (benficial crop Tomato); assay type: functional; details: 72 h
Method in brief: (§2)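 M. incognita eggs taken from infected tomato roots with hypochlorite and J2s hatched in Baermann funnels at 28 °C. J2s from the first 3 days kept in 0.01% Tween 20 water and used within 24 h. About 100 J2s per well; stock added 1:100 in DMSO or MeOH (≤1%). Plates kept shaking in the dark at 28 °C, scored by microscope at 1, 2 and 3 days. Mortality Abbott-corrected. Two runs, three replicates each.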

Puccinia recondita [7] = assay: In vivo antifungal activity against Puccinia recondita infected wheat seedlings assessed as reduction in wheat leaf rust disease symptoms development at 125 ug/ml treated 1 day before spore inoculation measured 7 days after inoculation; assay type: functional; set-up: scale not given: the % may be the effect or the level left; method in brief: as §1
Colletotrichum coccodes [8] = assay: In vivo antifungal activity against Colletotrichum coccodes infected red pepper seedlings assessed as control of red pepper anthracnose development at 250 ug/ml treated 1 day before spore inoculation measured 3-7 days after inoculation; assay type: functional; method in brief: as §1
Phytophthora infestans [9] = assay: Antifungal activity against Phytophthora infestans assessed as inhibition of zoospore germination incubated in the dark at 20 degC for 24 hr by light microscopy; assay type: functional, organism-based
Method in brief: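 Zoospores released by chilling sporangia 1 h at 4 °C, then filtered to remove sporangia. Test solution in MeOH mixed 1:100 with the suspension (1% MeOH control), loaded onto hole-slide glasses and kept humid at 20 °C for 24 h in the dark. Germinated cells counted per hole by light microscope. Experiment repeated, mean ± SD.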

Phytophthora infestans [10] = assay: Antifungal activity against Phytophthora infestans assessed as inhibition of radial mycelial growth at 11.11 to 900 ug/ml incubated at 20 degC for 5 to 7 days by poison plate assay; assay type: functional
Method in brief: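 Poison-plate assay: material in MeOH added 1:100 to V8-agar at 50 °C, 2 mL per well of six-well plates, centre-inoculated with a 5 mm plug from the colony margin. Incubated at 20 °C until control growth reached the edge. Controls were 1% MeOH. Read as % inhibition of radial growth. Two runs, four replicates each. IC50 by probit.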

Botrytis cinerea [11] = assay: In vivo antifungal activity against Botryotinia fuckeliana infected in tomato seedlings assessed as control of tomato gray mold disease development at 250 ug/ml treated 1 day before spore inoculation measured 3-7 days after inoculation; assay type: functional; method in brief: as §1
Phytophthora infestans [12] = assay: In vivo antifungal activity against Phytophthora infestans zoospores infected tomato seedlings assessed as control of tomato late blight disease development treated 1 day before spore inoculation measured 3 days after inoculation; assay type: functional, organism-based; method in brief: as §1
Meloidogyne incognita [13] = assay: Nematicidal activity against second juvenile stage (J2) of Meloidogyne incognita (root-knot nematode) assessed as mortality at 11 ug/ml incubated in the dark at 28 degC within 2 hr by light microscopy (benficial crop Tomato); assay type: functional
Pyricularia oryzae [14] = assay: In vivo antifungal activity against Magnaporthe oryzae infected rice seedlings assessed as control of rice blast disease development at 250 ug/ml treated 1 day before spore inoculation measured 3-7 days after inoculation; assay type: functional; method in brief: as §1
Blumeria hordei [15] = assay: In vivo antifungal activity against Blumeria graminis f. sp. hordei infected barley seedlings assessed as control of barley powdery mildew disease development at 250 ug/ml treated 1 day before spore inoculation measured 3-7 days after inoculation; assay type: functional; method in brief: as §1
Meloidogyne incognita [16] = assay: Nematicidal activity against second juvenile stage (J2) of Meloidogyne incognita (root-knot nematode) assessed as mortality incubated in the dark at 28 degC after 2 days by light microscopy (benficial crop Tomato); assay type: functional; details: 48 h; method in brief: as §2
[17] = tested on: Bursaphelenchus xylophilus; assay: Nematicidal activity against second juvenile stage (J2) of Bursaphelenchus xylophilus assessed as mortality at >0.33 ug/ml after 2 days by microtiter plate assay method (Beneficial crop Pine); assay type: functional
Method in brief: (§3)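 Pine wood nematodes reared on B. cinerea mycelia on PDA for 7 days at 28 °C. J2s collected in 0.01% Triton X-100 water and tested in microtiter plates. Compounds in DMSO or MeOH, solvent ≤1%; solvent-only controls. Concentrations 0.004–1 μg/mL. Mortality Abbott-corrected; LC50 by probit. Two runs, three replicates each.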

Puccinia recondita [18] = assay: In vivo antifungal activity against Puccinia recondita infected wheat seedlings assessed as reduction in wheat leaf rust disease symptoms development at 250 ug/ml treated 1 day before spore inoculation measured 7 days after inoculation; assay type: functional; set-up: scale not given: the % may be the effect or the level left; method in brief: as §1
Blumeria hordei [19] = assay: In vivo antifungal activity against Blumeria graminis f. sp. hordei infected barley seedlings assessed as control of barley powdery mildew disease development at 500 ug/ml treated 1 day before spore inoculation measured 3-7 days after inoculation; assay type: functional; method in brief: as §1
Puccinia recondita [20] = assay: In vivo antifungal activity against Puccinia recondita infected wheat seedlings assessed as reduction in wheat leaf rust disease symptoms development at 500 ug/ml treated 1 day before spore inoculation measured 7 days after inoculation; assay type: functional; set-up: scale not given: the % may be the effect or the level left; method in brief: as §1
Blumeria hordei [21] = assay: In vivo antifungal activity against Blumeria graminis f. sp. hordei infected barley seedlings assessed as control of barley powdery mildew disease development at 125 ug/ml treated 1 day before spore inoculation measured 3-7 days after inoculation; assay type: functional; method in brief: as §1
Rhizoctonia solani [22] = assay: In vivo antifungal activity against Rhizoctonia solani infected rice seedlings assessed as control of rice sheath blight disease development at 500 ug/ml treated 1 day before spore inoculation measured 3-7 days after inoculation; assay type: functional; method in brief: as §1
Botrytis cinerea [23] = assay: In vivo antifungal activity against Botryotinia fuckeliana infected in tomato seedlings assessed as control of tomato gray mold disease development at 125 ug/ml treated 1 day before spore inoculation measured 3-7 days after inoculation; assay type: functional; method in brief: as §1
Phytophthora infestans [24] = assay: Antifungal activity against Phytophthora infestans assessed as inhibition of sporangium germination incubated at 20 degC for 24 hr by light microscopy; assay type: functional, organism-based
Method in brief: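 Sporangium germination: compounds serially diluted in MeOH (12500 to 391 μg/mL as stock series), sporangia incubated 24 h at 20 °C. About 100 sporangia per replicate scored for germination by light microscope. Experiment repeated, mean ± SD. IC50 by probit.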

Meloidogyne incognita [25] = assay: Nematicidal activity against second juvenile stage (J2) of Meloidogyne incognita (root-knot nematode) assessed as mortality incubated in the dark at 28 degC after 1 day by light microscopy (benficial crop Tomato); assay type: functional; details: 24 h; method in brief: as §2
Pyricularia oryzae [26] = assay: In vivo antifungal activity against Magnaporthe oryzae infected rice seedlings assessed as control of rice blast disease development at 500 ug/ml treated 1 day before spore inoculation measured 3-7 days after inoculation; assay type: functional; method in brief: as §1
[27] = tested on: Bursaphelenchus xylophilus; assay: Nematicidal activity against second juvenile stage (J2) of Bursaphelenchus xylophilus assessed as mortality after 2 days by microtiter plate assay method (Beneficial crop Pine); assay type: functional; details: 48 h; method in brief: as §3
Puccinia recondita [28] = assay: In vivo antifungal activity against Puccinia recondita infected wheat seedlings assessed as reduction in wheat leaf rust disease symptoms development at 50 to 300 ug/ml treated 1 day before spore inoculation measured 7 days after inoculation; assay type: functional, organism-based; method in brief: as §1
Colletotrichum coccodes [29] = assay: In vivo antifungal activity against Colletotrichum coccodes infected red pepper seedlings assessed as control of red pepper anthracnose development at 125 ug/ml treated 1 day before spore inoculation measured 3-7 days after inoculation; assay type: functional; method in brief: as §1
Phytophthora infestans [30] = assay: In vivo antifungal activity against Phytophthora infestans zoospores infected tomato seedlings assessed as control of tomato late blight disease development at 3.9 ug/ml treated 1 day before spore inoculation measured 3 days after inoculation; assay type: functional; method in brief: as §1
Caenorhabditis elegans = assay: Nematicidal activity against Caenorhabditis elegans assessed as mortality; assay type: functional

`CCCCCCCCCC[C@H](O)[C@H]1CC[C@H]([C@H]2CC[C@H]([C@H](O)CCCCCCCCCC[C@@H](O)CC3=C[C@H](C)OC3=O)O2)O1` (relative stereo) [REL-SQUAMOCIN-G] gave an Activity (Colletotrichum coccodes [1]) of 0%, an Activity (Rhizoctonia solani [2]) of 11.8% and an Activity (Rhizoctonia solani [3]) of 0%. The Activity (Pyricularia oryzae [4]) was 12.5%, the Activity (Botrytis cinerea [5]) was 0% and the LC50 (Meloidogyne incognita [6]) was 0.287 µg/mL (≈ 0.461 µM). It also gave an Activity (Puccinia recondita [7]) of 0%, an Activity (Colletotrichum coccodes [8]) of 0% and an IC50 (Phytophthora infestans [9]) of 1.92 µg/mL (≈ 3.08 µM). For the same compound, the inhibition (Phytophthora infestans [9]) was “Dose-dependent effect”, the “growth inhibition (GI)” value (Phytophthora infestans [10]) was 31% and the Activity (Botrytis cinerea [11]) was 20%. The Activity (Phytophthora infestans [12]) was “Dose-dependent effect”, the mortality at 11 µg/mL (Meloidogyne incognita [13]) was 100% and the Activity (Pyricularia oryzae [14]) was 18.8%. For the same compound, the Activity (Blumeria hordei [15]) was 25%, the LC50 (Meloidogyne incognita [16]) was 0.339 µg/mL (≈ 0.544 µM) and the mortality [17] was 100%. It also gave an Activity (Puccinia recondita [18]) of 0%, an Activity (Blumeria hordei [19]) of 0% and an Activity (Puccinia recondita [20]) of 0%. For the same compound, the Activity (Blumeria hordei [21]) was 0%, the Activity (Rhizoctonia solani [22]) was 0% and the Activity (Botrytis cinerea [23]) was 20%. For the same compound, the IC50 (Phytophthora infestans [24]) was 1.43 µg/mL (≈ 2.3 µM), the inhibition (Phytophthora infestans [24]) was “Dose-dependent effect” and the LC50 (Meloidogyne incognita [25]) was 0.864 µg/mL (≈ 1.39 µM). It also gave an Activity (Pyricularia oryzae [26]) of 18.8% and an LC50 [27] of 0.008 µg/mL.
With `CCCCCC[C@H](O)CCC[C@H](O)[C@H]1CC[C@H]([C@H](O)CC[C@H](O)[C@@H]2CC[C@@H](CCCCCCCCCC3=C[C@H](C)OC3=O)O2)O1` (relative stereo) [SQUAMOSTATIN A] the Activity (Colletotrichum coccodes [1]) was 0%, the Activity (Rhizoctonia solani [2]) was 0% and the Activity (Puccinia recondita [28]) was “Active”. It also gave an Activity (Rhizoctonia solani [3]) of 11.8%, an Activity (Pyricularia oryzae [4]) of 50% and an Activity (Botrytis cinerea [5]) of 10%. The Activity (Colletotrichum coccodes [29]) was 20%, the Activity (Colletotrichum coccodes [8]) was 40% and the IC50 (Phytophthora infestans [9]) was 1.89 µg/mL (≈ 2.96 µM). The inhibition (Phytophthora infestans [9]) was “Dose-dependent effect”, the “growth inhibition (GI)” value (Phytophthora infestans [10]) was 31% and the Activity (Botrytis cinerea [11]) was 10%. For the same compound, the Activity (Phytophthora infestans [12]) was “Dose-dependent effect”, the Activity (Phytophthora infestans [30]) was over 70% and the Activity (Pyricularia oryzae [14]) was 31.3%. It also gave an Activity (Blumeria hordei [15]) of 0%, a mortality [17] of 100% and an Activity (Blumeria hordei [19]) of 0%. It also gave an Activity (Blumeria hordei [21]) of 0%, an Activity (Rhizoctonia solani [22]) of 11.8% and an Activity (Botrytis cinerea [23]) of 10%. For the same compound, the IC50 (Phytophthora infestans [24]) was 2.09 µg/mL (≈ 3.27 µM), the inhibition (Phytophthora infestans [24]) was “Dose-dependent effect” and the Activity (Pyricularia oryzae [26]) was 37.5%. The LC50 [27] was 0.048 µg/mL.
Work on `CCCCCCCCCC[C@@H](O)[C@H]1CC[C@H]([C@H]2CC[C@H]([C@H](O)CCCCCCCCCC[C@@H](O)CC3=C[C@H](C)OC3=O)O2)O1` [REL-SQUAMOCIN-H] yielded an LD100 (Caenorhabditis elegans) of 0.1 ppm, an LC50 (Meloidogyne incognita [6]) of 24.3 µg/mL (≈ 39 µM) and an LC50 (Meloidogyne incognita [16]) of 71.2 µg/mL (≈ 114 µM). For the same compound, the mortality [17] was 100%, the LC50 (Meloidogyne incognita [25]) was over 100 µg/mL and the LC50 [27] was 0.012 µg/mL.
